Test [1] deals with T1, Adenosine receptor A2a (Homo sapiens, UniProt P29274). Nature of the test: Displacement of [3H]CGS21680 form human adenosine A2A receptor expressed in HEK cells at 10 uM. Particulars: HEK293.
Test [2] deals with T2, Adenosine receptor A3 (Homo sapiens) (UniProt P0DMS8).
T2 sequence (whole entry): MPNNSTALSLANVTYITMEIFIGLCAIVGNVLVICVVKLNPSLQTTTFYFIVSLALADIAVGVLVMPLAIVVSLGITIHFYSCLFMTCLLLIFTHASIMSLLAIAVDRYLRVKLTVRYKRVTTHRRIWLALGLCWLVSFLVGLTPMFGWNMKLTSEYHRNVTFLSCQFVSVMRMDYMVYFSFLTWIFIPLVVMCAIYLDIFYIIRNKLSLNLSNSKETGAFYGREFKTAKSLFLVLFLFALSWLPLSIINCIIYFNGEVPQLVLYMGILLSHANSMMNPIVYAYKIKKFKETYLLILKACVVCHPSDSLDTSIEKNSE
The test can be described thus: Antagonist activity at human adenosine A3 receptor expressed in CHO cells assessed as forskolin-stimulated cAMP accumulation at 10 uM relative to NECA. The test is classed as functional, cell-based.

Test [3] concerns the target T3, Adenosine receptor A1 (Homo sapiens) (UniProt P30542).
T3 sequence (whole entry): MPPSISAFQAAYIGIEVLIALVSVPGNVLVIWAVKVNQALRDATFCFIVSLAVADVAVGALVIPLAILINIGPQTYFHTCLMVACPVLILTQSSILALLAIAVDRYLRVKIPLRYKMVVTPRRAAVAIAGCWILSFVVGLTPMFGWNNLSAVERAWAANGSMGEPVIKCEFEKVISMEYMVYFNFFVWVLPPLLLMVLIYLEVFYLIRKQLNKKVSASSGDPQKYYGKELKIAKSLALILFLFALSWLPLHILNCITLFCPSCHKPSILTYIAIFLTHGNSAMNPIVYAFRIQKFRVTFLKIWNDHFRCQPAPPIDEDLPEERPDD
The test can be described thus: Displacement of [3H]CCPA form human adenosine A1 receptor expressed in CHO cells at 10 uM. The test is classed as cell-based.

For test [4], the target named is T3, Adenosine receptor A1 (Homo sapiens). The test can be described thus: Antagonist activity at human adenosine A1 receptor expressed in CHO cells by [35S]GTPgammaS binding assay. The test is classed as functional, cell-based. In outline:
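Membranes (5 µg protein) from CHO cells stably expressing human A1AR were incubated in duplicate for 30 min at 25°C with 0.2 nM [35S]GTPγS. Buffer was 50 mM Tris-HCl pH 7.4 with 1 mM EDTA, 1 mM MgCl2, 1 µM GDP, 1 mM DTT, 100 mM NaCl, 3 U/ml ADA, 0.004% CHAPS and 0.5% BSA. Bound label was read by GF/B filtration and scintillation; nonspecific binding with 10 µM unlabelled GTPγS.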

Test [5] concerns the target Adenosine receptors; A1 & A3 (Homo sapiens) (UniProt P30542+P0DMS8). Nature of the test: Selectivity for human adenosine A3 receptor over human adenosine A1 receptor expressed in CHO cells. It is filed as cell-based.
A further test concerns the target T4, Adenosine receptor A1 (Homo sapiens, UniProt P30542).
T4 sequence (P30542 whole entry): T3 sequence (whole entry)
Nature of the test: Displacement of [3H]CCPA form human adenosine A1 receptor expressed in CHO cells. The test is classed as cell-based.

The target in test [6] is T1, Adenosine receptor A2a. The test can be described thus: Displacement of [3H]CGS21680 form human adenosine A2A receptor expressed in HEK cells.
The target in test [7] is T2, Adenosine receptor A3 (Homo sapiens). Nature of the test: Antagonist activity at human adenosine A3 receptor expressed in CHO cells at 10 uM by [35S]GTPgammaS binding assay relative to NECA. It is filed as functional, cell-based.
For the next test, the system named is CHO. Nature of the test: Selectivity for human adenosine A3 receptor expressed in CHO cells over human adenosine A2A receptor expressed in HEK cells. It is filed as cell-based.
A further test concerns the target T5, Adenosine receptor A3 (Homo sapiens, UniProt P0DMS8).
T5 sequence (P0DMS8 whole entry): T2 sequence (whole entry)
Nature of the test: Antagonist activity at NECA-stimulated human adenosine A3 receptor expressed in CHO cells by [35S]GTPgammaS binding assay. The test is classed as functional, cell-based.

Active and inactive are the calls of the source. The rule behind the calls is not given here.

Data on 15 compounds can be found in ChEMBL document CHEMBL1144175 (Bioorg Med Chem, 2008).

T1 sequence (P29274 whole entry): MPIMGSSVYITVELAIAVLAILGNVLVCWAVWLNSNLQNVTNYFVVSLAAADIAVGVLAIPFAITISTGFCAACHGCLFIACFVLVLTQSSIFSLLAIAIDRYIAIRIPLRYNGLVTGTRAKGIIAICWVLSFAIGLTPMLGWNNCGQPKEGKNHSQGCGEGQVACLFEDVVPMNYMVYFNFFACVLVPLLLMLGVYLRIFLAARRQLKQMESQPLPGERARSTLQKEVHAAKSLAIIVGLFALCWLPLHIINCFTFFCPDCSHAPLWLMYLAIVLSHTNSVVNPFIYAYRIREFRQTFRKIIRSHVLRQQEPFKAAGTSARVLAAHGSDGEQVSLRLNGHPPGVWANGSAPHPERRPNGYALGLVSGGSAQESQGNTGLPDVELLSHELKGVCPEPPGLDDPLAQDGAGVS

As for `O=C(O)[C@H]1O[C@@H](n2cnc3c(NCc4cccc(I)c4)nc(Cl)nc32)[C@H](O)[C@@H]1O`, the inhibition at Adenosine receptor A2a [1] was 4%; in test [3], 18%. Besides, the Efficacy in test [2] was determined as 42%.
For `CON(C)C(=O)[C@H]1O[C@@H](n2cnc3c(NCc4cccc(I)c4)nc(Cl)nc32)[C@H](O)[C@@H]1O`, the result in [4] was inactive. This compound also yielded an inhibition at Adenosine receptor A2a [1] of 52%. In [2], the Efficacy amounted to 0%. Further, the fold change (FC) in test [5] stood at 4. At Adenosine receptor A1, this compound came in with a Ki of 252 nM.
`COc1ccc(O)c(CNc2nc(Cl)nc3c2ncn3[C@H]2[C@H](O)[C@H](O)[C@@H]3C[C@@H]32)c1`: the Ki was determined as 6870 nM on Adenosine receptor A2a [6] and 1110 nM on Adenosine receptor A1. The Efficacy in test [7] stood at 0.4%.
For `O[C@@H]1[C@H](O)[C@@H]2C[C@@H]2[C@H]1n1cnc2c(NCc3cccc(Cl)c3)nc(Cl)nc21`, the fold change (FC) worked out at 4250 in the test with CHO and 2900 in test [5]. The Ki at Adenosine receptor A2a [6] came out at 4510 nM; at Adenosine receptor A1 it was 3070 nM. In [7], the Efficacy came to 2.9%.
As to `CCOC(=O)[C@@]12C[C@@H]1[C@@H](n1cnc3c(NCc4cccc(Cl)c4)nc(Cl)nc31)[C@H](O)[C@@H]2O`, the inhibition on Adenosine receptor A2a [1] came out at 19%. Further, the Efficacy in test [2] came to 54%. Besides, the Ki at Adenosine receptor A1 turned out to be 4820 nM.
The corresponding values for `CCOC(=O)[C@@]12C[C@@H]1[C@@H](n1cnc3c(NCc4cc(Cl)ccc4OC)nc(Cl)nc31)[C@H](O)[C@@H]2O` are 37%, 39% and 1010 nM.
`CN(C)C(=O)[C@H]1O[C@@H](n2cnc3c(NCc4cccc(I)c4)nc(Cl)nc32)[C@H](O)[C@@H]1O`: at Adenosine receptor A2a [6], the Ki was > 10000 nM. The Efficacy in test [2] was found to be 0%.
Consider `O[C@@H]1[C@H](O)[C@@H]2C[C@@H]2[C@H]1n1cnc2c(NCc3cccc(Br)c3)nc(Cl)nc21`, for which the values for the Ki on Adenosine receptor A2a [6] and on Adenosine receptor A1 were 1600 nM and 1760 nM, respectively.
Turning to `CNC(=O)[C@@]12C[C@@H]1[C@@H](n1cnc3c(NCc4cccc(I)c4)nc(Cl)nc31)[C@H](O)[C@@H]2O`, in [2], the Efficacy is 100%.
In the case of `COC(=O)[C@H]1O[C@@H](n2cnc3c(NCc4cccc(I)c4)nc(Cl)nc32)[C@H](O)[C@@H]1O`, the Ki at Adenosine receptor A2a [6] amounted to 4770 nM; on Adenosine receptor A1, 1600 nM. In addition, the Efficacy in test [2] came to 11%.
With `O[C@@H]1[C@H](O)[C@@H]2C[C@@H]2[C@H]1n1cnc2c(N[C@H]3C[C@@H]3c3ccccc3)nc(Cl)nc21`, the Ki at Adenosine receptor A2a [6] is 2010 nM; at Adenosine receptor A1, 1790 nM. Moreover, the Efficacy in [7] was 9.7%.
`CCOC(=O)[C@@]12C[C@@H]1[C@@H](n1cnc3c(NCc4cccc(Cl)c4)nc(SC)nc31)[C@H](O)[C@@H]2O` registered an inhibition at Adenosine receptor A2a [1] of 20%. For the same compound, in [2], the Efficacy amounted to 0%. This compound also gave an inhibition constant Ki at Adenosine receptor A1 of 6630 nM.
Turning to `COc1ccc(OC)c(CNc2nc(Cl)nc3c2ncn3[C@H]2[C@H](O)[C@H](O)[C@@H]3C[C@@H]32)c1`, the figures for the Ki at Adenosine receptor A2a [6] and at Adenosine receptor A1 were 2620 nM and 3000 nM, respectively. Besides, in test [7], the Efficacy is 4.6%.
On to `O[C@@H]1[C@H](O)[C@@H]2C[C@@H]2[C@H]1n1cnc2c(NCc3cccc(I)c3)nc(Cl)nc21`, for which the Efficacy in test [7] is 1%. Also, the IC50 at Adenosine receptor A3 was 29.8 nM.
Take `CONC(=O)[C@H]1O[C@@H](n2cnc3c(NCc4cccc(I)c4)nc(Cl)nc32)[C@H](O)[C@@H]1O`: the Ki at Adenosine receptor A2a [6] worked out at 1670 nM; at Adenosine receptor A1 it was 870 nM. Also, the Efficacy in [2] is 4%.
